# This is a sample that favours compounds with a hit; in the whole collection about 3.8% have one here.
# KCNK3 block: human KCNK3 channel inhibition, primary screen; O14649; CHO-KCNK3 thallium flux, FluxOR fluorescence; active compounds read low; B-score at 10 µM; 0.84% of 340,000 active; AID 602410;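 active means B-score under library mean minus 4 SD, starting fluorescence ratio at most library mean plus 5 SD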;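 further: more negative B-score means stronger inhibition of thallium flux through KCNK3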
# Kir21 inh: Kir2.1 (mouse) channel inhibition; HEK293-Kir2.1, FluxOR thallium flux fluorescence; active compounds read low; 0.85% of 310,000 active; AID 1672; P35561; B-score at 10 µM;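 active means fluorescence ratio B-score at or below minus 3 SD of library scores, with starting-brightness B-score within 2 SD, cut at about -4.2 in these data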;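 further: channel flux triggered by added potassium and thallium sulfate stimulus; B-score of peak minus minimum fluorescence over baseline after thallium stimulus; more negative B-score means stronger Kir2.1 block with less thallium influx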
# hERG rescue: shields human hERG channel from block by proarrhythmic agents; Q12809; CHO-hERG, FluxOR thallium flux, dofetilide IC70 present; activation (rescue from dofetilide block), less the hit threshold, % at 10 µM; 0.51% of 310,000 active; AID 1511;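 active means activation above the mean of controls blocked by dofetilide plus 5 SD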;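 further: thallium influx through hERG after potassium depolarization seen as dye fluorescence rise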
# KCNQ1 block: human KCNQ1 channel inhibition | CHO-K1 KCNQ1, FluxOR thallium flux fluorescence; active compounds read high | AID 2642 | 1.3% of 310,000 active | B-score at 10 µM | P51787;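 active means compounds whose thallium flux B-score, printed positive for inhibition, exceeds three library SD while starting fluorescence stays within three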;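 further: channel opened by potassium depolarization with thallium stimulus after 20 min compound exposure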
# KCNK9 inh: inhibitors of human KCNK9 two-pore domain potassium channel; Q9NPC2; HEK293 KCNK9, FluxOR thallium flux fluorescence; active compounds read low; B-score at 10 µM; 1.2% of 310,000 active; AID 488922;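 active means ratio B-score over 3 SD below the library mean, with starting fluorescence within 5 SD of its mean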;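 further: negative B-score means less thallium flux so channel inhibition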
# Target sequence (Q9NPC2 whole entry, looked up, the tested form may be a part): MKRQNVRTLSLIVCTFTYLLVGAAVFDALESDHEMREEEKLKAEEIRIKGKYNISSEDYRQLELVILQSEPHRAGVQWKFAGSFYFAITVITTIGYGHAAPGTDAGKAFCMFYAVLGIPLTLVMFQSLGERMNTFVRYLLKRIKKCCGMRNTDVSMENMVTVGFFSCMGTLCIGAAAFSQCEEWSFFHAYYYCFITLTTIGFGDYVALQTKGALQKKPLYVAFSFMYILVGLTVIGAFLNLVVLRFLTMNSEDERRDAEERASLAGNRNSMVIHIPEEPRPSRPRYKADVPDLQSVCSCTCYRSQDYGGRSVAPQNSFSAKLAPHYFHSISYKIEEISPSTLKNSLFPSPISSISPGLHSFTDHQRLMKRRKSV
# KCNQ1 act: human KCNQ1 channel potentiation or activation. 0.35% of 310,000 active. B-score at 10 µM. P51787. CHO-K1 KCNQ1, thallium flux FluxOR fluorescence; active compounds read high;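 active means fluorescence ratio B-score, a plate-corrected score, at least three library SD, with initial intensity B-score within 5 SD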
#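 Test system: CHO-K1 cells stably expressing KCNQ1 / Medium: assay buffer / Also added: depolarizing K+/Tl+ stimulus, K2SO4 and Tl2SO4 each 12.5 mM in 5x stock / Incubation: 90 min dye loading and 20 min compound exposure, both at room temperature / Signal: thallium influx via FluxOR fluorescence, kinetic imaging / Evaluation: B score of baseline-normalized fluorescence ratio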
# KCNK9 block conf: human KCNK9 inhibitor confirmation. shares compounds with KCNK9 inh. HEK293 KCNK9 cells, FluxOR thallium flux fluorescence. inhibition, % at 10 µM. 43% of 4,900 active;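 active means thallium signal inhibited by more than 5 SD of the compound-free buffer control wells, on both duplicate plates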
# Kir21 sel: tests whether KCNK9 modulators also affect mouse Kir2.1; shares compounds with KCNK9 inh; inhibition, % at 10 µM; 4% of 4,900 active; Kir2.1 cells, FluxOR thallium flux fluorescence;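 active means thallium signal drop more than 5 SD beyond the mean of the no-compound control wells, seen in both duplicate plates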;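 further: signal is fluorescence rise after thallium addition divided by baseline fluorescence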
# KCNK9 uninduced: non-induced cell nonspecific activity of KCNK9 modulators; shares compounds with KCNK9 inh; non-induced KCNK9-HEK293, FluxOR thallium flux; 40% of 4,900 active; AID 492997; inhibition, % at 10 µM;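 active means thallium signal drop beyond 5 SD of the untreated control mean, on both duplicate plates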
# Hits are given with their value; – = inactive; · = no result shown.
SMILES,KCNK3 block,Kir21 inh,hERG rescue,KCNQ1 block,KCNK9 inh,KCNQ1 act,KCNK9 block conf,Kir21 sel,KCNK9 uninduced
CN(C)CCn1c(=O)n(Cc2ccco2)c(=O)c2c3c(sc21)CCCCC3,–,–,–,–,–,–,–,–,–
Cc1cccc(NC(=O)c2ccc(S(=O)(=O)NCc3cccnc3)cc2)c1,–,–,–,–,–,–,·,·,·
O=C(CCC(=O)c1ccc(Oc2ccccc2)cc1)Nc1ccc(Cl)cc1Cl,–,–,–,–,–,–,–,–,–
CCOC(=O)Cc1cn(C(=O)OC(C)(C)C)c2ccccc12,–,·,·,·,·,·,·,·,·
CN(C)CCSc1nc(-c2ccccc2)nc2c1CCC2,–,–,–,–,–,–,·,·,·
COc1cc(CN2CCN(Cc3ccc(C(F)(F)F)cc3)CC2)cc(OC)c1OC,–,–,–,–,–,–,–,–,–
NS(=O)(=O)c1ccc(-n2nncc2-c2ccco2)cc1,–,–,–,–,–,–,·,·,·
C=C(CCO)C1=CCN(S(=O)(=O)C(C)(C)C)[C@H]1CCO,–,·,·,·,·,·,·,·,·
CC1Cc2ccccc2N1C(=O)CN1CCc2ccccc2C1 (centres undefined),–,–,–,–,–,–,–,–,–
COc1cccc(C(=O)NC(=S)Nc2ccc3c4c(cccc24)CC3)c1,–,–,–,–,–,–,–,–,–
O=C(NCc1ccco1)C1CCN(c2ccc(S(=O)(=O)N3CCOCC3)cc2[N+](=O)[O-])CC1,–,–,–,–,-9.29,–,–,–,–
O=C(Nc1nncs1)c1cc(S(=O)(=O)N2CCCCC2)ccc1Cl,–,–,–,–,–,–,·,·,·
Clc1ccc(-c2ccc(-c3nn4c(-c5ccco5)nnc4s3)o2)cc1,–,–,–,–,-9.8,–,40%,–,–
c1ccc(-c2nnsc2-c2ccccc2)cc1,–,–,–,–,–,–,·,·,·
Cc1ccc(C(=O)N2CCCCC2)cc1S(=O)(=O)N1CCOCC1,–,–,–,–,–,–,·,·,·
CC(=O)c1cccc(NC(=O)c2cccc(NC(=O)c3ccco3)c2)c1,–,–,–,–,–,–,·,·,·
COc1ccc(-n2nnnc2/C=C/Nc2cc(C(F)(F)F)ccc2OC)cc1,–,–,–,–,-12,–,34%,–,43%
CN(C)C(=O)c1ccc(COc2ccccc2Br)o1,–,–,–,–,–,–,·,·,·
COc1ccc(NCc2nc3ccccc3n2CCOc2ccccc2)cc1,–,-4.55,–,–,-11.2,–,–,–,33.0%
CC1Cc2ccccc2N1C(=O)CCn1c(=O)sc2ccccc21 (centres undefined),–,–,–,–,–,–,–,–,–
c1ccc(Cc2nnc(Sc3ccccc3)c3ccccc23)cc1,–,–,–,–,-8.5,–,46%,–,37%
CC(=O)c1ccc(S(=O)(=O)N(C)CCCC(=O)NCc2ccc3c(c2)OCO3)cc1,–,·,·,·,·,·,·,·,·
COc1ccc(C(=O)C2CCCN(C(=O)C3=CCCC3)C2)c(C)c1 (centres undefined),–,–,–,–,–,–,–,–,–
C=CCc1cc(Cl)ccc1OCCN(C)C,–,–,–,–,–,–,·,·,·
O=C(NCC(=O)N(Cc1ccccc1)C(C(=O)NC1CCCCC1)c1ccco1)c1ccco1 (centres undefined),–,–,–,–,–,–,·,·,·
SMILES,KCNK3 block,Kir21 inh,hERG rescue,KCNQ1 block,KCNK9 inh,KCNQ1 act,KCNK9 block conf,Kir21 sel,KCNK9 uninduced
O=C(/C=C/c1ccccc1)NCCc1nc2ccccc2[nH]1,–,–,–,–,–,–,·,·,·
COCCn1c(SCc2ccc(F)cc2)nc2ccccc2c1=O,–,–,–,–,-15,–,68%,–,38%
Cc1cc(NC(=O)c2cccc(S(=O)(=O)N3CCCCC3)c2)no1,–,–,–,–,–,–,·,·,·
CN(C)CC/C=C1\c2ccccc2Sc2cc(F)c(Cl)cc21,–,-4.81,–,–,–,–,–,49.0%,–
Cc1ccc(Nc2nc(N)c3ccccc3n2)cc1C,–,–,–,–,–,–,·,·,·
CN(C)C(=O)c1cc(C(=O)c2ccc(F)cc2Cl)c[nH]1,–,–,–,–,–,–,·,·,·
COC(=O)c1cc2sc(Cl)cc2n1CC(=O)Nc1cccc(SC)c1,–,–,–,–,-10.1,–,48.5%,–,32.5%
Cc1ccc(S(=O)(=O)N2CCN(C(=O)COC(=O)C3CCC3)CC2)c(C)c1,–,–,–,–,–,–,·,·,·
COc1ccc(CC2(C)OC(c3ccccc3)=NN2C(C)=O)cc1 (centres undefined),–,-6.34,–,–,–,–,–,–,–
c1ccc(CCN(Cc2ccccc2)Cc2nc(C3CC3)no2)cc1,–,–,–,–,-9.6,–,–,–,38%
CCOC(=O)c1ccccc1NC(=O)c1c(F)c(F)c(F)c(F)c1F,–,–,–,–,–,–,–,–,–
O=C(Nc1ccc(F)cc1)c1cc(-c2ccncc2)nc2c(Cl)cccc12,–,–,–,–,–,–,·,·,·
CCCc1nc2ccccc2c(=O)n1/N=C/c1ccccc1O,–,–,–,6,-8.4,–,60%,–,30%
O=C1Nc2ccc(Cl)cc2C(C#CC2CC2)(C(F)(F)F)O1 (centres undefined),–,–,–,–,-8.2,–,48%,–,46%
C=CCNc1nc(SC)nc2ccsc12,–,–,–,–,–,–,·,·,·
COc1cccc(C(=O)Nc2ccc(C(=O)O)cc2)c1,–,–,–,–,–,–,·,·,·
CCOc1cc(/C=C2/C(=N)N3C(=NC2=O)SN=C3S(C)(=O)=O)ccc1OS(=O)(=O)c1ccccc1,–,–,–,–,–,–,–,–,–
O=S(=O)(c1ccc(Br)s1)N1CCN(Cc2ccc3c(c2)OCO3)CC1,–,–,–,–,–,–,–,–,–
COc1ccc(CNC(=S)Nc2ccccc2)cc1Cl,–,–,–,–,–,–,·,·,·
